Laboratory results from ChEMBL document CHEMBL1135478, “From imidazoles to pyrimidines: new inhibitors of cytokine release” (J Med Chem, 2002).

Experiments:
[1] = biological target: T1, MAP kinase p38 (Homo sapiens, UniProt O15264+Q15759+Q16539+P53778); assay: Inhibition of p38 MAP kinase related interleukin (IL1-beta (cytokine) release from human whole blood; assay type: functional, tissue-based
In short: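 Human whole blood preincubated 15 min (37 °C, 5% CO₂) with compound from 70:30 Cremophor EL/ethanol stock dilutions (vehicle 1% in all samples). Stimulated with LPS (E. coli 026:B6), 1 µg/mL, 4 h, 37 °C. Reaction stopped on ice, then centrifuged. Supernatant IL-1β measured by ELISA. IC50 read from semilog plot of % reduction vs vehicle controls. At least duplicate.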

[2] = biological target: T1, MAP kinase p38; assay: Inhibition of p38 MAP kinase related interleukin (IL1-beta (cytokine) release from human peripheral blood mononuclear cells
[3] = biological target: T1, MAP kinase p38; assay: Inhibition of p38 MAP kinase related TNF-alpha release from human whole blood; assay type: functional, tissue-based
[4] = biological target: T1, MAP kinase p38; assay: Inhibition of p38 MAP kinase related TNF-alpha release from peripheral blood mononuclear cells (PBMC); assay type: functional
[5] = biological target: T1, MAP kinase p38; assay: Inhibition of Mitogen-activated protein kinase p38; assay type: protein assay

IC50 [1] [µM]	IC50 [2] [µM]	IC50 [3] [µM]	IC50 [4] [µM]	IC50 [5] [µM]	Compound
> 100	75.5	> 100	54		C[S+]([O-])c1ccc(CSc2ncc(-c3ccc(F)cc3)c(-c3cccnc3)n2)cc1 (stereo unspecified)
> 100	17.8	> 100	29.9		C[S+]([O-])c1ccc(CSc2ncc(-c3ccncc3)c(-c3ccc(F)cc3)n2)cc1 (stereo unspecified)
> 100	25.5	> 100	27		C[S+]([O-])c1ccc(CSc2nc(O)c(-c3ccc(F)cc3)c(-c3ccncc3)n2)cc1 (stereo unspecified)
4	0.9	47.5	15		C[S+]([O-])c1ccccc1CSc1nc(-c2ccc(F)cc2)c(-c2ccncc2)[nH]1 (stereo unspecified)
2.78	0.88	20.3	3.65	4	C[S+]([O-])c1ccc(CSc2nc(-c3ccc(F)cc3)c(-c3ccncc3)[nH]2)cc1 (stereo unspecified)
4.1	1	33.5	23.5		C[S+]([O-])c1cccc(CSc2nc(-c3ccc(F)cc3)c(-c3ccncc3)[nH]2)c1 (stereo unspecified)
	5.4		6.5	19	C[S+]([O-])c1cccc(CSc2ncc(-c3ccc(F)cc3)c(-c3ccncc3)n2)c1 (stereo unspecified)
> 100	7.7	> 100	17.8		CS(=O)(=O)c1ccc(CSc2ncc(-c3ccc(F)cc3)c(-c3ccncc3)n2)cc1
45.5	5.6	95.5	14.1	36	C[S+]([O-])c1ccc(CSc2ncc(-c3ccc(F)cc3)c(-c3ccncc3)n2)cc1 (stereo unspecified)
> 100	7.4	> 100	60		CSc1ccc(CSc2ncc(-c3ccc(F)cc3)c(-c3ccncc3)n2)cc1
